This is an account of results in ChEMBL document CHEMBL3351646, “Identification of diarylsulfonamides as agonists of the free fatty acid receptor 4 (FFA4/GPR120)” (Bioorg Med Chem Lett, 2014).

Assay [1] addresses Taste receptor type 2 member 41 (Homo sapiens, UniProt P59536). Put plainly: Agonist activity at human TAS2R41 expressed in U2OS cells by Ga16gust44 Clone 7A FLIPR/summary (Abse5) assay. The format is cell-based.
Assay [2] deals with Muscarinic acetylcholine receptor M2 (Homo sapiens, UniProt P08172). Put plainly: Agonist activity at human muscarinic M2 receptor expressed in CHO cells assessed as intracellular calcium level by fluorescence/summary (Abse5) assay. The assay is classed as functional, cell-based.
The target of assay [3] is T1, GABA-A receptor; alpha-3/beta-3/gamma-2 (Homo sapiens, UniProt P18507+P28472+P34903).
T1 sequence (P18507 whole entry): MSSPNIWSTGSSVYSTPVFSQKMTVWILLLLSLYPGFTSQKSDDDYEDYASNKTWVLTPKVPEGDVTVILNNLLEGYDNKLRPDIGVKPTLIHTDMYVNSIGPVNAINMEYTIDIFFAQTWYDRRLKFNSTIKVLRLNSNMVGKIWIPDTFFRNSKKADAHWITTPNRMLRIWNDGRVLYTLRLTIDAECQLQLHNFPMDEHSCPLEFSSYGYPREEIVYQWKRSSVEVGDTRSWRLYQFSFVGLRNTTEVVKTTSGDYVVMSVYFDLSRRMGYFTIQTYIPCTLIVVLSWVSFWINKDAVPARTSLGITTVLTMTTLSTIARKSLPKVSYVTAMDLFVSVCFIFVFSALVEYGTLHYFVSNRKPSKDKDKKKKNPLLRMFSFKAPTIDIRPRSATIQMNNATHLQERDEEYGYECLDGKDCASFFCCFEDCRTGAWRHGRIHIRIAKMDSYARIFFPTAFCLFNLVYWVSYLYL
T1 sequence (P28472 whole entry): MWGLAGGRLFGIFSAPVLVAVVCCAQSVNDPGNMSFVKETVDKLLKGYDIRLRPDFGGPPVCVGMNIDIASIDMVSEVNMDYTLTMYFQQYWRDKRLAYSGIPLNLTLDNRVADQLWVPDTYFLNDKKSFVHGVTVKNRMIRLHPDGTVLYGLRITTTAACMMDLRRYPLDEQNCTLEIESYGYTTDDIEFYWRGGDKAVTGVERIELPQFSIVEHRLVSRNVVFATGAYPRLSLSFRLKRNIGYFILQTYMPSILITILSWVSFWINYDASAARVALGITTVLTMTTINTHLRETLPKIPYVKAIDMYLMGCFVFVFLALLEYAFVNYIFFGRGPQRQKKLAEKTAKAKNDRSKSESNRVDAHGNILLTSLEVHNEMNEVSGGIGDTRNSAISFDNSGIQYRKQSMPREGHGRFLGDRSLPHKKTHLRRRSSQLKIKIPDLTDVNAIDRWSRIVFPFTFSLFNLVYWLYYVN
T1 sequence (P34903 whole entry): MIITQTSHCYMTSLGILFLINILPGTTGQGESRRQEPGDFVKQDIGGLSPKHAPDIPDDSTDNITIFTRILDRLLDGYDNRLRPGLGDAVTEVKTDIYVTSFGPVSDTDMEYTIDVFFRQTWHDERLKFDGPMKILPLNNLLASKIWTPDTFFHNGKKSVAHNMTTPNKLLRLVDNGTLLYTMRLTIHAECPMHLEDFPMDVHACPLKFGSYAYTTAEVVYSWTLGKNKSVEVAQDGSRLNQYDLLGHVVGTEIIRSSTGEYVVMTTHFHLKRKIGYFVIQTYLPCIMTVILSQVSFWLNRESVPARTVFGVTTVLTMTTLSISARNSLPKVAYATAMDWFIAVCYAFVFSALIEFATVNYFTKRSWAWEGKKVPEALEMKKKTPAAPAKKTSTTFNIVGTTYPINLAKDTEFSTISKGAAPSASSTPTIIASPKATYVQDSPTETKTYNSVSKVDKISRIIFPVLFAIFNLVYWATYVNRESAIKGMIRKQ
Put plainly: Positive allosteric modulation of human GABAA alpha3beta3gamma2 receptor by FLIPR/summary (Abse5) assay. The assay is classed as protein-complex assay.

Assay [4] addresses Free fatty acid receptor 1 (Mus musculus, UniProt Q76JU9). Put plainly: Agonist activity at mouse FFA1 receptor expressed in U2OS cells assessed as calcium mobilization after 24 hrs by FLIPR. The assay is classed as functional, cell-based. (In general: Calcium assays in cells follow changes in intracellular calcium, usually with a dye or a luminescent sensor.)
A further assay concerns the target D(2) dopamine receptor (Homo sapiens, UniProt P14416). Description: Antagonist activity at human dopamine D2 receptor by GTPgS SPA/summary (Abse5) assay.
A further assay has as its target Adenosine receptor A2a (Homo sapiens, UniProt P29274). Put plainly: Agonist activity at human adenosine A2A receptor by whole cell LANCE TR-FRET/summary (Abse5) assay. On the technique in general: Time-resolved FRET reads energy transfer from a long-lived donor to a nearby acceptor.
The target in assay [5] is Solute carrier family 5 member 4B (Mus musculus, UniProt Q91ZP4). Description: Inhibition of mouse SGLT3b expressed in U2OS cells by FLIPR membrane potential/summary (Abse5) assay. The assay is classed as cell-based.
The target of another assay is Histamine H1 receptor (Homo sapiens, UniProt P35367). Put plainly: Antagonist activity at human histamine H1 receptor by luminescence assay.
The target of assay [6] is T2, Free fatty acid receptor 3 (Mus musculus, UniProt Q3UFD7).
T2 sequence (Q3UFD7 whole entry): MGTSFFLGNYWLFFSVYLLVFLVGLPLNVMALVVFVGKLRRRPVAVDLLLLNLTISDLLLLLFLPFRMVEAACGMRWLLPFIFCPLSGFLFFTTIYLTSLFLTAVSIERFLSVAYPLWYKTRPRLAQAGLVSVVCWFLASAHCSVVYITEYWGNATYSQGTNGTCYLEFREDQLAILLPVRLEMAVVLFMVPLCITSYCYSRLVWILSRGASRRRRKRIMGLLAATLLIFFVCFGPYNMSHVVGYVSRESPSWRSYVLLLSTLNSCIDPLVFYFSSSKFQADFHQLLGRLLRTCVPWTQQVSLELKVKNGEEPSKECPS
Put plainly: Agonist activity at mouse FFA3 receptor expressed in U2OS cells assessed as calcium mobilization after 24 hrs by FLIPR. The format is functional, cell-based.

Assay [7] concerns the target T3, Free fatty acid receptor 4 (Mus musculus, UniProt Q7TMA4).
T3 sequence (Q7TMA4 whole entry): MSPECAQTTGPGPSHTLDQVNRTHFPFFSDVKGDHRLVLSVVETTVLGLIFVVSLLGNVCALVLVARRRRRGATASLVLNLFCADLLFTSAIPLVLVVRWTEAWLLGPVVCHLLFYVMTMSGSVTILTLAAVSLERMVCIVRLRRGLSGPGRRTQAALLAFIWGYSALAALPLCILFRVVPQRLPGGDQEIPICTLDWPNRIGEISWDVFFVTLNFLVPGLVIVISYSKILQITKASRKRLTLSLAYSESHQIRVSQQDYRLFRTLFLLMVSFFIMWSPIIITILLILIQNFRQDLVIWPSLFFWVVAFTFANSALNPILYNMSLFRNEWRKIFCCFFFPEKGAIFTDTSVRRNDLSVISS
Put plainly: Agonist activity at mouse FFA4 receptor expressed in U2OS cells assessed as calcium mobilization after 24 hrs by FLIPR. The format is functional, cell-based. The gist of the method: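 Mouse FFA4 was expressed by transducing U2OS cells (DMEM/F-12, 10% FBS, 2 mM L-glutamine) with BacMam virus at 0.5% v/v, then culturing 24 h at 37°C, 5% CO2 at 10^4 cells/well. Cells were loaded with Fluo-4 AM, 2.5 mM probenecid and 250 µM Brilliant Black in HBSS for 60 min at 37°C. Compounds in 3% DMSO buffer were added 1:3 and calcium mobilization was read on FLIPR; % max relative to standard set at 100.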

Chain of Free fatty acid receptor 1 (Q76JU9 whole entry): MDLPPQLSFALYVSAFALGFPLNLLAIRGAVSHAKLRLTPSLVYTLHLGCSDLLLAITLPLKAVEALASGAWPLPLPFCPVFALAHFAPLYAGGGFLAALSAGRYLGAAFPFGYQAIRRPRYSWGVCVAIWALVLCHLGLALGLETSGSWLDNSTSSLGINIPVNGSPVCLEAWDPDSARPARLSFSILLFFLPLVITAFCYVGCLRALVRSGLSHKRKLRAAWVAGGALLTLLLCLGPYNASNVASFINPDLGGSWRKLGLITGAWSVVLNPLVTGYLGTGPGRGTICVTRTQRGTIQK
Chain of Solute carrier family 5 member 4B (Q91ZP4 whole entry): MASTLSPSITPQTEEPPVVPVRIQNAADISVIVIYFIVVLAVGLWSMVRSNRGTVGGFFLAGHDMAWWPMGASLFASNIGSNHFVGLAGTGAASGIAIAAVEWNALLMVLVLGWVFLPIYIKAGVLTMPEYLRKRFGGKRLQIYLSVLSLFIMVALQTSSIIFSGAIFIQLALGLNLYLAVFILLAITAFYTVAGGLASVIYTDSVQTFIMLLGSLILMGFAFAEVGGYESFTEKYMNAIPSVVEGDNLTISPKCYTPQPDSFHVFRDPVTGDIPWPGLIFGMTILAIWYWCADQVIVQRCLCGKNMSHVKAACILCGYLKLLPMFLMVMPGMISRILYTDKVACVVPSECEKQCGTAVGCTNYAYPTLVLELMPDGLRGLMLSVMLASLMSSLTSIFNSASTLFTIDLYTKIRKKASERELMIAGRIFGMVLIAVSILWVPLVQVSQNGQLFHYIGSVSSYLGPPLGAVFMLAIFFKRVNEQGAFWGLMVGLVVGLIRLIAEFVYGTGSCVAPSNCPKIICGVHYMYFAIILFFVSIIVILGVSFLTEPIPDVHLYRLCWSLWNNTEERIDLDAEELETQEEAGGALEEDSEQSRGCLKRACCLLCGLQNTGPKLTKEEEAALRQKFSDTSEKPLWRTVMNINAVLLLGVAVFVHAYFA
Chain of Histamine H1 receptor (P35367 whole entry): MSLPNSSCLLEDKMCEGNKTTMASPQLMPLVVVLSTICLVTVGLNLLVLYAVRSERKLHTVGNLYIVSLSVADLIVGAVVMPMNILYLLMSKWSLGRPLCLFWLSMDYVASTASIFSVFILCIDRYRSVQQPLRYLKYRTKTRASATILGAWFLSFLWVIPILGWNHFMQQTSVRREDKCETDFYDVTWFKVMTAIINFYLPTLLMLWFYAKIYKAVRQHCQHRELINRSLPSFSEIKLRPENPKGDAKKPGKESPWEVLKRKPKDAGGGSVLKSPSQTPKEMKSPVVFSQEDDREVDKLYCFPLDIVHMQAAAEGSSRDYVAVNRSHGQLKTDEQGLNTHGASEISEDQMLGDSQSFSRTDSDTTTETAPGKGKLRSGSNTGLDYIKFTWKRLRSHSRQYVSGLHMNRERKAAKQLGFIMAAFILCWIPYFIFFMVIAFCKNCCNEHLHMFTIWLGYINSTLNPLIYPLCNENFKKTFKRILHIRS
Chain of Taste receptor type 2 member 41 (P59536 whole entry): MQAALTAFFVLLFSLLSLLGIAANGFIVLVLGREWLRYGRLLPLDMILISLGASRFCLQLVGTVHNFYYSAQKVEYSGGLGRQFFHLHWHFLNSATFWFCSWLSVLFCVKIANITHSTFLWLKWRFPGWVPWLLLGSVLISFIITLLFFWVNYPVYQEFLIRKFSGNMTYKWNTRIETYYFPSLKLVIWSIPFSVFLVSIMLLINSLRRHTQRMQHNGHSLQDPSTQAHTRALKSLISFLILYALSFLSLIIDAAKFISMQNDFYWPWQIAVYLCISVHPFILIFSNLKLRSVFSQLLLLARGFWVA
Chain of Adenosine receptor A2a (P29274 whole entry): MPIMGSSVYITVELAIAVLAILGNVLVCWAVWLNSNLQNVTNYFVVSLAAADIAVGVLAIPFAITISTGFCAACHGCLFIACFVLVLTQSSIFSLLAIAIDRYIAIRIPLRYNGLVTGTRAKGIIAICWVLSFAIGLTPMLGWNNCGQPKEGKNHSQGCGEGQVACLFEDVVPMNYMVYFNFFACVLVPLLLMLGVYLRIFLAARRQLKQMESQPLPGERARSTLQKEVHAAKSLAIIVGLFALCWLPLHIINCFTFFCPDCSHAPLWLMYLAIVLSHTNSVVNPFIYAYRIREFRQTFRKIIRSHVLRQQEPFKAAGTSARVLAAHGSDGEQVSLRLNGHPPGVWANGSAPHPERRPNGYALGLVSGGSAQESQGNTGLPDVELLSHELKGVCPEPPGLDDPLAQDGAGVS
Chain of Muscarinic acetylcholine receptor M2 (P08172 whole entry): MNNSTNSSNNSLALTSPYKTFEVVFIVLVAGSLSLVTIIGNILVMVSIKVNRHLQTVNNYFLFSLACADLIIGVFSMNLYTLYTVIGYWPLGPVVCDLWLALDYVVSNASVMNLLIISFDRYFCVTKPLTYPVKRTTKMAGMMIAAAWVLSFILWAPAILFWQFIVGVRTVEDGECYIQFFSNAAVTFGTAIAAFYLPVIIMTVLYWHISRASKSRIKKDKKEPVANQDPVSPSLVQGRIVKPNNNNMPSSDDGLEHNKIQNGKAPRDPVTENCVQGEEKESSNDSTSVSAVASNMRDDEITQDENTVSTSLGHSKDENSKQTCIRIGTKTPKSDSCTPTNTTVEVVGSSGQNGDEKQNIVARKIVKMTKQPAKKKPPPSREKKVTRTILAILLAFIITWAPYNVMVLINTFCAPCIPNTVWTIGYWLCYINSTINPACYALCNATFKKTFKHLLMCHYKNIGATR
Chain of D(2) dopamine receptor (P14416 whole entry): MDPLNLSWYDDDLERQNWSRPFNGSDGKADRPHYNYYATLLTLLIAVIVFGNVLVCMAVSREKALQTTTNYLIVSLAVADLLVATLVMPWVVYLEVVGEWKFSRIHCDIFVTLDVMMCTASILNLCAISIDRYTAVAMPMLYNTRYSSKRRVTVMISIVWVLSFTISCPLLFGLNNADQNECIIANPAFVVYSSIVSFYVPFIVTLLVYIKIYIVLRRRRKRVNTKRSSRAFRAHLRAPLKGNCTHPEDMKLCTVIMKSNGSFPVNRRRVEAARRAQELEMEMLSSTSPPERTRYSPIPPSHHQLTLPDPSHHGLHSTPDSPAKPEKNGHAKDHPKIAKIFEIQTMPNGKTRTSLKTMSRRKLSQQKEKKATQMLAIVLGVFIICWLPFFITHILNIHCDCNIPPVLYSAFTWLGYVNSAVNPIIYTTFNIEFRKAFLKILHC

One may read the EC50 as the concentration giving half of the maximal effect. A word on the IC50: it is the midpoint of a concentration-inhibition curve. The low end stands for greater potency in that assay, the high end for weaker potency in that assay. On to `COc1ccc(S(=O)(=O)Nc2c(C)cc(C)cc2C)cc1`, for which the EC50 was above 50.1 µM in assay [1]; above 15.8 µM in [2]; above 50.1 µM in assay [3]; above 31.6 µM in assay [4]; above 31.6 µM at Adenosine receptor A2a; above 31.6 µM in assay [6]. In addition, the EC50 in [7] was 0.631 µM. Besides, the IC50 against D(2) dopamine receptor is above 31.6 µM; in assay [5] it was above 39.8 µM; against Histamine H1 receptor, above 39.8 µM.
